Assay results from ChEMBL document CHEMBL1145955, “Synthesis, anti-HIV activity, and molecular mechanism of drug resistance of L-2',3'-didehydro-2',3'-dideoxy-2'-fluoro-4'-thionucleosides” (J Med Chem, 2003).

Legend:
CCRF-CEM = test: Evaluated in vitro for their potential toxic effects human CEM cells; assay type: functional, cell-based
Procedure, shortened: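 CEM T-lymphoblastoid cells in log phase, 2.5 × 10³ cells/well, were exposed to 10-fold serial drug dilutions for 4 days at 37 °C, 5% CO₂. Viability was read by MTT (overnight dye, 5 h solubilization, 570 nm). IC50 was determined by the median-effect method.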

[1] = test system: Human immunodeficiency virus 1; test: (§1) In vitro anti-HIV activity was determined in PBM cells infected with HIV-1; assay type: functional, organism-based; details: Human immunodeficiency virus 1, PBMC
Procedure, shortened: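 PHA-stimulated (2-3 days) human PBM cells from healthy seronegative donors, infected in bulk for 1 h with HIV-1 LAI (100 TCID50/1 × 10⁷ cells in flasks or 200 TCID50/6 × 10⁵ cells/well). Infected cells went onto 10-fold serial compound dilutions in RPMI-1640 with 16% FBS, DEAE-dextran and IL-2, 5 days at 37 °C. Virion-pelleted supernatant RT activity was measured by poly(rA)·oligo(dT)/³H-TTP incorporation (37 °C, 2 h). EC50/EC90 came from median-effect curves.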

[2] = Evaluated in vitro for their potential toxic effects on uninfected PHA-stimulated human PBM cells; assay type: functional, cell-based
Procedure, shortened: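 Uninfected PHA-stimulated PBM cells from healthy seronegative donors (Ficoll-Hypaque) were plated at 5 × 10⁴ cells/well with 10-fold serial drug dilutions for 5 days at 37 °C, 5% CO₂. The MTT readout was taken at 570 nm after overnight dye and 5 h solubilization. IC50 came from median-effect curves.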

Vero = test: Evaluated in vitro for their potential toxic effects against Vero cells; assay type: functional, cell-based; details: Chlorocebus sabaeus
Procedure, shortened: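 Log-phase Vero cells were seeded at 5 × 10³ cells/well in 10-fold serial drug dilutions and incubated 3 days at 37 °C, 5% CO₂. MTT dye was added overnight, then solubilized for 5 h and read at 570 nm. IC50 was taken from median-effect concentration-response curves.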

[3] = test system: Human immunodeficiency virus 1; test: Antiviral activity was determined against WT (HIV-1xxBRU); assay type: functional
Procedure, shortened: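 Molecular infectious clone HIV-1 xxBru was used to infect PHA-stimulated human PBM cells in bulk for 1 h (100 TCID50/1 × 10⁷ cells or 200 TCID50/6 × 10⁵ cells/well). Cells were cultured 5 days at 37 °C with 10-fold serial compound dilutions. Readout was supernatant RT activity, with ³H-TTP incorporation on poly(rA)·oligo(dT). EC50 was derived by the median-effect method.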

[4] = test system: Human immunodeficiency virus 1; test: Antiviral activity was determined against lamivudine-resistant mutant M184V strain; assay type: functional
Procedure, shortened: (§2)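 Molecular clones HIV-1 xxBru (wild type) and HIV-1 M184Vpitt infected PHA-stimulated human PBM cells in bulk for 1 h. Cells were cultured with 10-fold serial compound dilutions, 5 days, 37 °C, 5% CO2. Read-out was supernatant RT activity with ³H-TTP incorporation. EC50 and EC90 were taken from concentration-response curves by the median effect method. Fold increase = EC90(M184V)/EC90(xxBru).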

[5] = Fold increase was determined from the ratio of EC90 (HIV-1M184V) / EC90 (HIV-1xxBRU); assay type: functional; procedure, shortened: as §2
[6] = test system: Vero (Chlorocebus sabaeus); test: Evaluated in vitro for their potential toxic effects against Vero cells
[7] = as §1; details: Homo sapiens, PBMC

EC50 [1] [µM]	SMILES	IC50 (CCRF-CEM) [µM]	IC50 [2] [µM]	IC50 (Vero) [µM]	EC90 [3] [µM]	EC90 [4] [µM]	FI [5]	IC50 [6] [µM]	EC50 [7] [µM]
> 100	Cc1cn([C@H]2S[C@@H](CO)C=C2F)c(=O)[nH]c1=O	> 100	> 100	> 100					
1.7	Nc1ncnc2c1ncn2[C@H]1S[C@@H](CO)C=C1F	> 100	> 100	> 100					
15.5	OC[C@H]1C=C(F)[C@@H](n2cnc3c(O)ncnc32)S1	> 100	> 100	> 100					
> 100	O=c1ccn([C@H]2S[C@@H](CO)C=C2F)c(=O)[nH]1	> 100	> 100	> 100					
43.5	Nc1nc(O)c2ncn([C@H]3S[C@@H](CO)C=C3F)c2n1	41.5	> 100	66.4					
0.15	Nc1nc(=O)n([C@H]2S[C@@H](CO)C=C2F)cc1F	> 100	> 100	> 100					
	Cc1cn([C@H]2C[C@H](N=[N+]=[N-])[C@@H](CO)O2)c(=O)[nH]c1=O [ZIDOVUDINE]	29	> 100	14.3					0.004

SMILES	EC50 [1] [µM]	IC50 (CCRF-CEM) [µM]	IC50 [2] [µM]	IC50 (Vero) [µM]	EC90 [3] [µM]	EC90 [4] [µM]	FI [5]	IC50 [6] [µM]	EC50 [7] [µM]
Nc1ccn([C@H]2S[C@@H](CO)C=C2F)c(=O)n1	0.12	> 100	> 100		1.4	> 100	> 100	> 100	
